Experimental data published in ChEMBL document CHEMBL1149660, “Identification and characterization of novel sodium/potassium-ATPase inhibitors by virtual screening of a compound database” (Bioorg Med Chem, 2007).
Activity calls are given as the source filed them. The rule behind the calls is not given here.

Tests used:
[1] = (§1) Inhibition of Na/K-ATPase in porcine cerebral cortex; assay type: tissue-based, Sus scrofa
How it was run: (§2)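 Coupled pyruvate kinase/lactate dehydrogenase assay using lyophilized porcine cerebral cortex Na/K-ATPase. The enzyme was preincubated at 37 °C for at least 30 min (or overnight at room temperature first, in some cases) with 10–14 inhibitor concentrations. Reactions were started with 5 mM ATP. NADH oxidation was followed at 340 nm for 5 min. IC50 came from the inhibition curves; relative potency is the IC50 divided by ouabain's IC50.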

Sus scrofa [2] = organism: Sus scrofa; experiment: Inhibition of Na/K-ATPase in porcine cerebral cortex relative to ouabain; assay type: tissue-based; how it was run: as §2
Sus scrofa [3] = organism: Sus scrofa; experiment: as §1; assay type: tissue-based; how it was run: as §2

SMILES	IC50 [1] [µM]	Activity (Sus scrofa [2])	Activity (Sus scrofa [3])
C[C@H]1O[C@@H](O[C@H]2CC[C@]3(C=O)[C@H]4CC[C@]5(C)[C@@H](C6=CC(=O)OC6)CC[C@]5(O)[C@@H]4CC[C@]3(O)C2)C[C@H]2OC(C)(C)O[C@@H]12	0.0146	0.031	
CC(=O)OCC(=O)[C@@]1(OC(C)=O)CC[C@H]2[C@@H]3CC[C@H]4C[C@H](OC(C)=O)CC[C@]4(C)[C@H]3CC[C@@]21C			inactive
C[C@]12CC[C@H]3[C@@H](CC[C@]4(O)C[C@@H](O)CC[C@]34/C=N/Nc3ccccc3)[C@@]1(O)CC[C@@H]2C1=CC(=O)OC1	4.23	7.89	
C[C@]12CC[C@H]3[C@@H](CC[C@]4(O)C[C@@H](O)CC[C@]34/C=N/C34CC5CC(CC(C5)C3)C4)[C@@]1(O)CC[C@@H]2C1=CC(=O)OC1	0.313	0.668	
CO[C@H]1[C@H](O)[C@H](O[C@H]2CC[C@@]3(C=O)[C@@H](CC[C@@H]4[C@H]3CC[C@]3(C)[C@@H](c5ccc(=O)oc5)CC[C@]43O)C2)O[C@@H](C)[C@@H]1O	0.0556	0.118	
C[C@H]1O[C@@H](O[C@H]2CC[C@]3(C=O)[C@H]4CC[C@]5(C)[C@@H](C6=CC(=O)OC6)CC[C@]5(O)[C@@H]4CC[C@]3(O)C2)C[C@H](O)[C@@H]1O[C@@H]1OC[C@@H](O)[C@H](O)[C@H]1O	0.16	0.341	
C[C@@H]1C[C@@H]2O[C@]3(C[C@@]4(C)[C@@H]5[C@@H](O)C[C@H]6C(C)(C)[C@@H](O[C@H]7OC[C@H](O)[C@@H](O)[C@@H]7O)CC[C@@]67C[C@@]57CC[C@]4(C)[C@@H]13)O[C@@H]2C(C)(C)O			inactive
CC(C)(O)[C@H]1CC[C@@](C)([C@H]2[C@@H](O)C[C@@]3(C)[C@@H]4C[C@H](O)C5C(C)(C)[C@@H](O[C@@H]6O[C@H](CO)[C@@H](O)[C@H](O)[C@H]6O)CC[C@@]56C[C@@]46CC[C@]23C)O1 (some centres not stated)			inactive
CC1OC(O[C@H]2CC[C@]3(/C=N/CCc4ccc(O)cc4)[C@H]4CC[C@]5(C)[C@@H](C6=CC(=O)OC6)CC[C@]5(O)[C@@H]4CC[C@]3(O)C2)CC(O)C1O (some centres not stated)	2.64	4.92	
C[C@H]1CCC([C@@H](C)[C@H]2CC[C@@H]3[C@@H]2CC[C@H]2[C@H]3CC(=O)[C@H]3C[C@@H](O)CC[C@@]32C)=NC1	143	305	
C[C@]12CC[C@H]3[C@@H](CC[C@]4(O)C[C@@H](OC(=O)c5cccnc5)CC[C@]34C=O)[C@@]1(O)CC[C@@H]2C1=CC(=O)OC1	0.443	0.944	
C[C@H]1O[C@@H](O[C@H]2CC[C@]3(C=O)[C@H]4CC[C@]5(C)[C@@H](C6=COC(=O)C6)CC[C@]5(O)[C@@H]4CC[C@]3(O)C2)C[C@@H]2OC3(CCCCC3)O[C@@H]21	0.409	0.872	
C[C@]12CC[C@@H](O)C[C@@H]1[C@@H](O)C[C@H]1[C@H]2CC[C@]2(C)[C@@H]([C@@]3(C)CO3)CC[C@]12C			inactive
